Source: PubChem BioAssay
Efflux pump mplx – antifungal efflux pump inhibition, Nile Red retention; inhibition, % at 10 µM; AID 485275; actives 0.44% (n = 330,000); S. cerevisiae Candida pump triplex;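 active = plate passing quality check with inhibition over a set limit, or well fluorescence over plate mean plus 4 SD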;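 note: Nile Red retained in pooled yeast measured as flow cytometry median fluorescence; 0% = buffer negative control and 100% = Enniatin B positive control; higher means more Nile Red kept so more efflux inhibition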
Tb MetRS inh – Trypanosoma brucei MetRS inhibition | actives 0.4% (n = 360,000) | purified T. brucei MetRS, ATP depletion, Kinase-Glo luminescence | inhibition, % at 11.9 µM;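 active = inhibition above a per-plate cutoff of the control wells' mean inhibition plus 3 SD, cut at about 5.5% in these data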;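 note: 0% = DMSO wells median and 100% = median of wells with control inhibitor compound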
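Material – parasite MetRS enzyme · Medium – HEPES-MgCl2-KCl buffer plus DTT, spermine, BSA, pyrophosphatase · Reagent – ATP, methionine and E. coli bulk tRNA substrates · Times – 15 min enzyme-compound preincubation, 2 h reaction, 10 min detection, 25 °C · Measured by – luminescence of leftover ATP · Evaluation – percent inhibition relative to median high and low control wells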
H9c2 TAG inh – inhibitors of triacylglycerol accumulation | H9c2 cells, Nile Red lipid (TAG) fluorescence; cells loaded with 200 µM oleic acid | actives 0.66% (n = 230,000) | inhibition, % at 12.5 µM;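 active = pattern-corrected inhibition of lipid staining of at least 50% with the nuclear-stain viability signal not falling by more than 50%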;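 note: 0% = DMSO wells and 100% = triacsin C control wells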
AHR act – human AHR activation; P35869; actives 2.5% (n = 320,000); activation, % at 5 µM; AHR-responsive luciferase reporter cells, luminescence; in the data active = activation above about 47%;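 note: 0% = vehicle wells and 100% = reference agonist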
Target sequence (P35869 whole entry, looked up): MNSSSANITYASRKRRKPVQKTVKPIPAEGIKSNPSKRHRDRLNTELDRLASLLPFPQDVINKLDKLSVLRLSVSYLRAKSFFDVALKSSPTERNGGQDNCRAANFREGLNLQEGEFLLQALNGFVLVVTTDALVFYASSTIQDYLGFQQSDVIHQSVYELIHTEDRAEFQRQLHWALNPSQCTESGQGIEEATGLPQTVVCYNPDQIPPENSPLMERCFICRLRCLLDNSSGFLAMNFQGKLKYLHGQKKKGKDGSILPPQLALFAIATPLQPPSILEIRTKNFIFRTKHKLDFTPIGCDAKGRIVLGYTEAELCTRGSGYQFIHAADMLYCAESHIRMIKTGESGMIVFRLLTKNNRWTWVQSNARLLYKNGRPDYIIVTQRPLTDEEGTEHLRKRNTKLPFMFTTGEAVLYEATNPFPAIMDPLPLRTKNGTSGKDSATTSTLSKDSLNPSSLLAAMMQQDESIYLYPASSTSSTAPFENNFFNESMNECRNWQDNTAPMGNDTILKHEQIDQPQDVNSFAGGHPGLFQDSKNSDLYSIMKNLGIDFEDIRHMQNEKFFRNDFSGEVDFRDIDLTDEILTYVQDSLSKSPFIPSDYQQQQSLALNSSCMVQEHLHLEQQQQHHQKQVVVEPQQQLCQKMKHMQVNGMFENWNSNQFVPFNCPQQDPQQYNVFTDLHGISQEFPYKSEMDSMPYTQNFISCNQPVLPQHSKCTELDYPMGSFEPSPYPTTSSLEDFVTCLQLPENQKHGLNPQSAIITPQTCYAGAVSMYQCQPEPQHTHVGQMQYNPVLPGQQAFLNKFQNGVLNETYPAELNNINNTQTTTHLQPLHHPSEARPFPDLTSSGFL
SMARCA2 act – SMARCA2 function activation, primary screen | MG213 cells, MMTV-luciferase reporter, dexamethasone, overnight | actives 1% (n = 370,000) | activation, % at 9.1 µM; in the data active = activation above about 7.8%;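 note: 0% = vehicle wells and 100% = reference activator wells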
Tb MetRS conf – Trypanosoma brucei MetRS inhibition confirmed | shares compounds with Tb MetRS inh | T. brucei MetRS enzyme, luminescence (ATP depletion) | inhibition, % at 11.9 µM | actives 93% (n = 1,400) | AID 624412; in the data active = inhibition above about 7%
Jurkat cytotox – counter-screen for T. brucei MetRS inhibitors: Jurkat cell cytotoxicity; shares compounds with Tb MetRS inh; Jurkat cells viability, ATP luminescence; inhibition, % at 8.3 µM; actives 12% (n = 1,400); AID 624413; in the data active = inhibition above about 15%;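 note: 0% = vehicle and 100% = reference inhibitor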
TbMetRS FP orth – orthogonal test for Trypanosoma brucei MetRS inhibitors | inhibition, % at 11.9 µM | AID 651607 | shares compounds with Tb MetRS inh | actives 44% (n = 1,400) | purified T. brucei MetRS, fluorescence polarization; in the data active = inhibition above about 17%;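 note: 0% = vehicle wells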
Starred values were filed as active, the others as inactive; nt = not tested or not shown. Shown are actives, neighbours in structure and some others; about 4.1% of the full set was active somewhere.

SMILES | Efflux pump mplx | Tb MetRS inh | H9c2 TAG inh | AHR act | SMARCA2 act | Tb MetRS conf | Jurkat cytotox | TbMetRS FP orth
COc1ccc(N(CC(=O)Nc2ccc(Cl)cc2)S(=O)(=O)c2c(C)n[nH]c2C)cc1 | 0 | 8.7* | nt | 11 | -1 | 18* | 4 | 10
CO/N=C(\c1nonc1N)N1CCN(c2ccc(Cl)cc2[N+](=O)[O-])CC1 | 0 | 16* | 23 | -2 | -5 | 24* | 10 | 21*
NS(=O)(=O)c1cccc(NC(=O)CN2CCc3ccccc32)c1 | 0 | 9.2* | 2 | 9 | -3 | 9.7* | 11 | 6
O=C(Cc1ccccc1)N/N=C/C=C/c1ccccc1[N+](=O)[O-] | 0 | 7.0* | 5 | -5 | -1 | 11* | 8 | 10
COc1ccccc1/C=N/NC(=O)c1cccc(OC(F)(F)C(F)F)c1 | 0 | 0 | nt | 22 | 0 | nt | nt | nt
Cn1cccc1C(=O)NC1CCCCCC1 | 0 | 0 | 10 | 6 | 4 | nt | nt | nt
OC(c1cc(F)cc(Cl)c1)c1ncc(-c2ccc3ccccc3c2)[nH]1 (stereo not drawn) | nt | 76* | -18 | nt | -1 | 92* | 9 | 75*
C=CCN1C(=O)[C@H](CC(=O)N2CCSCC2)[C@@]2(C(=O)OCC)CCCC=C12 | nt | nt | nt | nt | 0 | nt | nt | nt
CCN(CC)c1ccc(/C=N/NC(=O)c2ccccn2)cc1 | 0 | 0 | -11 | 26 | 6 | nt | nt | nt
O=C1CC(c2ccc(F)cc2)CC2=C1C(c1ccc([N+](=O)[O-])o1)Nc1ccccc1N2 (stereo not drawn) | 0 | 6.9* | 19 | 8 | 0 | 1 | 3 | 1
O=C(NCc1nc2ccccc2[nH]1)C1=C[C@@H](c2csc3ccccc23)C[C@@H](OCCCCO)O1 | 0 | 72* | 1 | 13 | -2 | 101* | -5 | 77*
Cc1cc(N/N=C/c2ccco2)c2ccccc2n1 | 0 | 0 | -18 | 3 | 0 | nt | nt | nt
Nc1nc2n(n1)C(c1ccco1)CC(c1ccc(Cl)cc1Cl)N2 (stereo not drawn) | 0 | 9.6* | nt | -3 | 5 | 18* | 5 | 1
COc1ccc(OC)c(C2C(C#N)=C(N)Oc3cc(C)[nH]c(=O)c32)c1 (stereo not drawn) | 0 | 13* | 4 | -2 | -5 | 4 | -4 | 0
O=C(CCCCn1c(=O)[nH]c2ccccc2c1=O)N1CCN(c2cccc(C(F)(F)F)c2)CC1 | 0 | 12* | 4 | 1 | -5 | 14* | 8 | 5
COc1ccccc1NS(=O)(=O)c1cccc(NC(=O)Nc2ccccc2)c1 | -1 | 88* | nt | 9 | -6 | 100* | 13 | 105*
Cc1ccc2nc(-c3ccc(SCC(=O)O)nc3)[nH]c2c1 | 0 | 10* | -6 | 16 | -4 | 21* | -3 | 4
CCN1CCN(Cc2nc3ccc([N+](=O)[O-])cc3c(=O)n2-c2ccc(OC)cc2OC)CC1 | 1 | 0 | nt | 16 | 2 | nt | nt | nt
COc1ccc(NC(=O)c2ccc(-n3cncn3)c([N+](=O)[O-])c2)cc1OC | 0 | 15* | 9 | 10 | 1 | 59* | 3 | 33*
COc1ccccc1NC(=S)NNC(=O)c1nn(C)cc1Cl | 0 | -1 | 1 | 4 | 0 | nt | nt | nt
COc1ccc(N2CCN(C(=O)c3ccccc3Br)CC2)c([N+](=O)[O-])c1 | 0 | 14* | -8 | 0 | -4 | 30* | 2 | 18*
CC(C)OC(=O)c1cccnc1SCC(=O)N(C)c1ccccc1 | 0 | -2 | nt | 0 | -5 | nt | nt | nt
C[C@@H]1OC(C2CCCCC2)N(C)[C@H]2C[C@H]3c4[nH]c5cccc(-c6ccccc6)c5c4CCN3C[C@@H]12 (stereo partly drawn) | nt | nt | nt | nt | 0 | nt | nt | nt
COC(=O)c1cc(C2(c3c[nH]c4ccccc34)CCN(C(=O)OC(C)(C)C)CC2)n2ccccc12 | nt | nt | nt | nt | 1 | nt | nt | nt
COc1ccc(S(=O)(=O)NCC(=O)N2CCN(c3ccccn3)CC2)c(OC)c1 | nt | nt | nt | nt | -3 | nt | nt | nt
SMILES | Efflux pump mplx | Tb MetRS inh | H9c2 TAG inh | AHR act | SMARCA2 act | Tb MetRS conf | Jurkat cytotox | TbMetRS FP orth
Cc1cnc(CNC(=O)C2CCC(=O)N(Cc3ccc(Cl)cc3)C2)[nH]1 (stereo not drawn) | 0 | 32* | -12 | 3 | 1 | 69* | -1 | 36*
CN(C)CC(=O)N[C@@H]1C[C@@H]2O[C@@H](CO)CC[C@@H]2O[C@@H]1CCc1ccc(C2=CCCCC2)cc1 | nt | nt | nt | nt | -2 | nt | nt | nt
CSC[C@H]1CN(CCc2ccccc2)C(=O)[C@@H]1CC(=O)Nc1ccc(Br)cc1 | nt | 15* | -4 | nt | -5 | 37* | 7 | 12
CN(CC(=O)Nc1ccc(Cl)cc1)CC(=O)Nc1cccc(Br)c1 | 0 | 30* | nt | 4 | -4 | 49* | 7 | 29*
O=C(CSc1nc2ccccc2[nH]1)NCCc1ccc(Cl)cc1 | 0 | 32* | nt | 32 | -2 | 37* | 1 | 17*
O=C(Cc1ccc(Cl)cc1)Nc1ccc(Br)cc1 | 0 | 6.1* | -53 | 24 | -3 | 11* | 5 | 6
Cc1ccc(C(=O)Nc2cccnc2)cc1S(=O)(=O)N1CCCCC1 | 0 | 0 | 5 | 29 | 0 | nt | nt | nt
CC(C)c1nnc(NC(=O)COc2ccc3c(c2)OCO3)s1 | 0 | 0 | nt | 38 | 2 | nt | nt | nt
CCCOc1cccc(OCC(=O)Nc2nc3ccccc3[nH]2)c1 | 0 | 29* | -5 | 35 | -2 | 48* | 9 | 20*
COc1cc(OC)cc(C(=O)NNC(=O)c2ccc(-n3cncn3)c([N+](=O)[O-])c2)c1 | 0 | 6.0* | 4 | 1 | -1 | 31* | 3 | 17*
Clc1ccc2nc(C3CCN(Cc4ccccc4)CC3)[nH]c2c1 | 0 | 11* | nt | 11 | 2 | 9.8* | 4 | 4
COc1ccc(CNC(=O)CSc2nc3ccccc3n2C(C)=O)cc1 | 0 | 17* | nt | 9 | 0 | 29* | -3 | 10
COC(=O)c1cc2c(c3c4cc(C)ccc4n(S(=O)(=O)c4ccc(OC)cc4)c13)C(=O)N(C)C2 | nt | nt | nt | nt | -4 | nt | nt | nt
Cc1sc2nc(COC(=O)CNC(=O)c3ccc(F)cc3Cl)[nH]c(=O)c2c1C | nt | nt | nt | nt | -5 | nt | nt | nt
O=C(Cc1ccccc1)Nc1nonc1NC(=O)c1ccccc1 | 0 | 9.1* | -4 | 3 | 2 | 16* | 4 | 10
COC(=O)C1CN(Cc2ccccc2)CCS(=O)(=O)N1Cc1cn(Cc2ccc(Cl)cc2)nn1 (stereo not drawn) | nt | nt | nt | nt | -5 | nt | nt | nt
Cc1ccc(C2CC2C(=O)NNC(=S)Nc2ccc(Cl)cc2)cc1 (stereo not drawn) | 0 | 39* | nt | 1 | 2 | 67* | 1 | 38*
COc1ccc(OC)c(NC(=O)c2cccc3c2C(=O)N(C2CCCCC2)C3)c1 | 0 | 1 | nt | 14 | -5 | nt | nt | nt
O=C(CNC(=O)c1ccc(Br)o1)NCc1ccc(Cl)cc1Cl | -1 | 18* | -12 | nt | -4 | 45* | -3 | 15
C=CCN(CC#Cc1ccc(C(F)(F)F)cc1)CC=C | nt | nt | nt | nt | -1 | nt | nt | nt
CN(C(=O)c1cc2c(cc1Br)OCO2)c1cccc2ccccc12 | nt | 0 | 26 | nt | -4 | nt | nt | nt
